Data on 1 compound can be found in ChEMBL document CHEMBL3352570, “ST7612AA1, a thioacetate-ω(γ-lactam carboxamide) derivative selected from a novel generation of oral HDAC inhibitors” (J Med Chem, 2014).

In general, inhibition refers to the drop in the measured response relative to a control, in per cent. The term half-life denotes how long it takes for the measured level to halve. A high value points to slow loss. In general, IC50 refers to the concentration at which inhibition is half-maximal. Lower therefore signals greater potency in that assay.

Data set [1] concerns the target T1, Cholecystokinin receptor type A (Homo sapiens) (UniProt P32238).
T1 sequence (whole entry): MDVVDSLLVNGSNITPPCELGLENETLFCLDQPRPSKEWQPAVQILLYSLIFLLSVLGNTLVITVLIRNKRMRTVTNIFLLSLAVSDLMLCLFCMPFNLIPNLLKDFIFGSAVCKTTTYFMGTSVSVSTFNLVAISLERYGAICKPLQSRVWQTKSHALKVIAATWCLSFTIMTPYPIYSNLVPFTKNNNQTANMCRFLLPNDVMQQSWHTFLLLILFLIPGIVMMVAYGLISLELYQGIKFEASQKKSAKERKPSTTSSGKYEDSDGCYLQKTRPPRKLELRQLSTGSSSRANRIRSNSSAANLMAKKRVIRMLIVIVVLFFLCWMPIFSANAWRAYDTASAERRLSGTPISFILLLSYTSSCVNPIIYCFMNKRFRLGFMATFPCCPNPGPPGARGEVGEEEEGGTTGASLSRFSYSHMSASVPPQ
Briefly: Inhibition of human CCK1 at 10 uM by radioligand displacement assay. The method, boiled down:
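Tested at 10⁻⁵ M within a 40-target panel of receptors, ion channels and enzymes. Read-out was percent displacement of a radiolabeled reference ligand.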
On the technique in general: Displacement assays read how much labelled ligand stays bound in the presence of the test substance.

A further data set has as its system Mus musculus. Briefly: Toxicity in human HCT116 cells xenografted athymic nude mouse assessed as body weight loss at 100 mg/kg, po qd for 5 days a week for 3 weeks. The format is organism-based, HCT-116. On the set-up: dose 100 mg/kg, route oral. Particulars: in vivo. The method, boiled down: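 Nude mice (female, athymic, 5–6 weeks) carried sc right-flank xenografts of 5 × 10⁶ cells per 100 μL. Oral treatment once daily started 3 days after inoculation.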
Background: Xenograft models place foreign cells or tissue in a host animal.

The nature of data set [2]: Half life in human hepatocytes at 5 uM by LCMS/MS analysis. The class given is ADME, cell-based, Hepatocyte. The method, boiled down:
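Incubation in human hepatocytes. […] Values are means of at least three experiments.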

The target of a further data set is T2, Histone deacetylase 11 (Homo sapiens, UniProt Q96DB2).
T2 sequence (Q96DB2 whole entry): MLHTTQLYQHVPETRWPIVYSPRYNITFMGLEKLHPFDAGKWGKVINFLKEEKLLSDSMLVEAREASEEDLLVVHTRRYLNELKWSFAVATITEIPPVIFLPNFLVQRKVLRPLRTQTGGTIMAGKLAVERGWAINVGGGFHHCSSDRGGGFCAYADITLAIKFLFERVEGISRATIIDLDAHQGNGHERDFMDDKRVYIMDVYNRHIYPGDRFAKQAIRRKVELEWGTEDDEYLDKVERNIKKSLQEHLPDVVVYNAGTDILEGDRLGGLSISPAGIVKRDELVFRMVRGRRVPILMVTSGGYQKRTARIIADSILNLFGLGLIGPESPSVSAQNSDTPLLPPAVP
Briefly: Inhibition of HDAC11 (unknown origin) using fluorogenic tetrapeptide RHKK(Ac) substrate by fluorescence assay.

The target in another data set is Histone deacetylase 3 (Homo sapiens, UniProt O15379). Briefly: Inhibition of HDAC3 (unknown origin) using fluorogenic tetrapeptide RHKK(Ac) substrate by fluorescence assay.
The target of the next data set is Histone deacetylase 1 (Homo sapiens, UniProt Q13547). The experiment in a line: Inhibition of HDAC1 (unknown origin) using fluorogenic tetrapeptide RHKK(Ac) substrate by fluorescence assay.
Another data set concerns the target Histone deacetylase 2 (Homo sapiens, UniProt Q92769). The experiment in a line: Inhibition of HDAC2 (unknown origin) using fluorogenic tetrapeptide RHKK(Ac) substrate by fluorescence assay.

Histone deacetylase 3, sequence (O15379 whole entry): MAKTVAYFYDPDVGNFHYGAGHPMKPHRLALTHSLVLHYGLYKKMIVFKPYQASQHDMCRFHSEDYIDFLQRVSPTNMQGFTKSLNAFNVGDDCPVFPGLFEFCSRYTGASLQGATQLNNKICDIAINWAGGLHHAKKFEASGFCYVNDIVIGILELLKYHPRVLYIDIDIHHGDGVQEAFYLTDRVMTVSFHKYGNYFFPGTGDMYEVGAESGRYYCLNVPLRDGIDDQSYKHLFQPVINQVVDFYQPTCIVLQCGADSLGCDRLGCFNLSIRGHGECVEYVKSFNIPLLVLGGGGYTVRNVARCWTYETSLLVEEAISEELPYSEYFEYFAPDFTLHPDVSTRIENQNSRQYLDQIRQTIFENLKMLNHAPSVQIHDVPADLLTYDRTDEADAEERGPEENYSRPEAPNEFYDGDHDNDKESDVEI
Histone deacetylase 1, sequence (Q13547 whole entry): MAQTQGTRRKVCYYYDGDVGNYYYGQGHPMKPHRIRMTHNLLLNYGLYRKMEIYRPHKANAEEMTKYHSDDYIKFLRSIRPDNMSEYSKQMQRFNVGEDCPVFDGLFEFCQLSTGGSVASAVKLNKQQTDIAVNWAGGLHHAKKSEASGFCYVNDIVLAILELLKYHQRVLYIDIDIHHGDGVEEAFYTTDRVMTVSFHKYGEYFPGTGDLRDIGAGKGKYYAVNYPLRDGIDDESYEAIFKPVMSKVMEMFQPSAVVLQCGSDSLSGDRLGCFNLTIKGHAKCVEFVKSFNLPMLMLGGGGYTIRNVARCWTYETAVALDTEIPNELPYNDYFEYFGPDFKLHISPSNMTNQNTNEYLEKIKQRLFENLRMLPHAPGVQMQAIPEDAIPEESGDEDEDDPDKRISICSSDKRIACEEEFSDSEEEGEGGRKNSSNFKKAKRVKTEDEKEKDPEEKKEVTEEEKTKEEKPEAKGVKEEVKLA
Histone deacetylase 2, sequence (Q92769 whole entry): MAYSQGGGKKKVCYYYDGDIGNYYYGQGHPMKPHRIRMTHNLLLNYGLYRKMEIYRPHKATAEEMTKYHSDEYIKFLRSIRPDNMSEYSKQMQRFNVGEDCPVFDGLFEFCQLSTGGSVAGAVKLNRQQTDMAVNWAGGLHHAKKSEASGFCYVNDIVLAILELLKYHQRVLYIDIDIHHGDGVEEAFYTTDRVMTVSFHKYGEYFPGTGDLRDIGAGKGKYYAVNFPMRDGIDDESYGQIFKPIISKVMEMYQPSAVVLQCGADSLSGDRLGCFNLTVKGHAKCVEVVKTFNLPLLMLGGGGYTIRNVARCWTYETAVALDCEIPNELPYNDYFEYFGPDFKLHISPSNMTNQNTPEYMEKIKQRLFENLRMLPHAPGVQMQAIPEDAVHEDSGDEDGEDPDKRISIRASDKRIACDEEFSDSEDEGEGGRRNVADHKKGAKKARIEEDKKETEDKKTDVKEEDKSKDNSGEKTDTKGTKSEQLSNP

Consider `O=C1CC[C@@H](C(=O)N[C@H](CCCCCS)C(=O)Nc2ccccc2)N1`, for which the inhibition in data set [1] is 45%. The Activity in the data set on Mus musculus is 3%. In data set [2], this compound showed a half-life at 5 µM of 45 min. In addition, the IC50 at Histone deacetylase 11 came to 14 nM; on Histone deacetylase 3 it was 5 nM; at Histone deacetylase 1, 13 nM; against Histone deacetylase 2 it was 78 nM.
